Assay results as given in ChEMBL document CHEMBL4316604, “Discovery of Isaindigotone Derivatives as Novel Bloom's Syndrome Protein (BLM) Helicase Inhibitors That Disrupt the BLM/DNA Interactions and Regulate the Homologous Recombination Repair” (J Med Chem, 2019).
Activity calls are given as the source filed them. The calls are words filed in the database; no cut-off is given here.

What was measured:
[1] = target: T1, RecQ-like DNA helicase BLM (Homo sapiens, UniProt P54132); test: Inhibition of His-tagged BLM (unknown origin) expressed in Escherichia coli BL21 (DE3) assessed as reduction in BLM helicase unwinding activity at 1 uM using 5'-biotin labeled forked-DNA as substrate after 1 hr by PAGE analysis
T1 sequence (P54132 whole entry): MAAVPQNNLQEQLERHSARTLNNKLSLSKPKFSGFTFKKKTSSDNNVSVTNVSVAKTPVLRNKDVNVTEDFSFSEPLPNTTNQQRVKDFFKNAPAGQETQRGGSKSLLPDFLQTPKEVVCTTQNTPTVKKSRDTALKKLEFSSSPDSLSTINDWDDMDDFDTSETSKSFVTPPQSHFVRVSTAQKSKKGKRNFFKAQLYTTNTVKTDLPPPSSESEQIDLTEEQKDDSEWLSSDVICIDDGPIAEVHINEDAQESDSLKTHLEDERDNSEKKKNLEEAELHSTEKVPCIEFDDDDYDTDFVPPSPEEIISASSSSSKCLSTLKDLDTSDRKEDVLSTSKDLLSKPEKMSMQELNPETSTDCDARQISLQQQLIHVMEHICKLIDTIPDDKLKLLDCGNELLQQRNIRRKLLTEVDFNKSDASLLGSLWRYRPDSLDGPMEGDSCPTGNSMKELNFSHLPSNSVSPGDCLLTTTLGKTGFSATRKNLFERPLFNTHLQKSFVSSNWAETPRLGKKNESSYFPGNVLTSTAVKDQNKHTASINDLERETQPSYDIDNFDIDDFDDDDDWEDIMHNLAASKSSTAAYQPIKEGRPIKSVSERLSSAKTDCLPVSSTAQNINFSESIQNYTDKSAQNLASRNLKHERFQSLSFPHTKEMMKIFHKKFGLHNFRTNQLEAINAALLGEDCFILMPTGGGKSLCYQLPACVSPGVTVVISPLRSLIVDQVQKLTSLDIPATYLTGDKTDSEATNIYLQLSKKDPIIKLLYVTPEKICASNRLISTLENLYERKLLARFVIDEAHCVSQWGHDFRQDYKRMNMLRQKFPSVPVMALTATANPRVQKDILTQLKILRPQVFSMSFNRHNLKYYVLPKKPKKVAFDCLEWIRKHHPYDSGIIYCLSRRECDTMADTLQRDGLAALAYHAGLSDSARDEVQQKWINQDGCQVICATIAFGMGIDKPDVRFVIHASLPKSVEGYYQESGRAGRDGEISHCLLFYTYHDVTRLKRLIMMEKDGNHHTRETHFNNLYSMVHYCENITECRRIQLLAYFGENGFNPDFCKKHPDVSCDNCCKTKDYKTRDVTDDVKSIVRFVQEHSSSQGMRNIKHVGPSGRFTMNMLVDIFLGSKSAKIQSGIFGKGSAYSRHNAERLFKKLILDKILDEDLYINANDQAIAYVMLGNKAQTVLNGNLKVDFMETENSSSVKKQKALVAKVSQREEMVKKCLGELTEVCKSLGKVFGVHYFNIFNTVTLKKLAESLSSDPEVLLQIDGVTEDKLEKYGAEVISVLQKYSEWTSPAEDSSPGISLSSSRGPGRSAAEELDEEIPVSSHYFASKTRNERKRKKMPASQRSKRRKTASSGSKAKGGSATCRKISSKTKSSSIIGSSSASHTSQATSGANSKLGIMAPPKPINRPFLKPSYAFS
Procedure, shortened: (§1)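 BLM642-1296 (His-tagged, E. coli BL21(DE3)) preincubated with ligand (1.0, 10, 50 μM; ≤1% DMSO) for 1 h at 4 °C. Reaction: 8 nM annealed 5′-biotin duplex forked DNA, 32 nM BLM, 2 mM ATP, 0.1% BSA, 1 h.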

[2] = target: T1, RecQ-like DNA helicase BLM; test: Inhibition of His-tagged BLM (unknown origin) expressed in Escherichia coli BL21 (DE3) assessed as reduction in BLM helicase unwinding activity at 10 uM using 5'-biotin labeled forked-DNA as substrate after 1 hr by PAGE analysis; procedure, shortened: as §1
[3] = target: T1, RecQ-like DNA helicase BLM; test: Inhibition of His-tagged BLM (unknown origin) expressed in Escherichia coli BL21 (DE3) assessed as reduction in BLM helicase unwinding activity at 50 uM using 5'-biotin labeled forked-DNA as substrate after 1 hr by PAGE analysis; procedure, shortened: as §1
[4] = target: T1, RecQ-like DNA helicase BLM; conditions: 50 uM
[5] = target: T1, RecQ-like DNA helicase BLM; test: Inhibition of BLM in human HCT116 cells assessed as induction of HRR up-regulation after 24 hrs by GFP-based flow cytometry; format: cell-based
Procedure, shortened: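 HCT116 cells (2×10^5) co-transfected with DR-GFP HRR reporter and I-SceI plasmid; 24 h later treated with 0–2 μM ligand (reference 0–50 μM); BLM siRNA knockdown where stated. GFP-positive cells counted by flow cytometry and normalised to untreated; triplicate, mean ± SD.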

Row | SMILES | inhibition [1] | inhibition [2] | inhibition [3] | inhibition [4] | EC [5] [µM]
1 | CCN(CC)CCCNc1cc2nc3n(c(=O)c2cc1F)CC/C3=C\c1ccc(C(F)(F)F)cc1 | Active | Active | Active | – | –
2 | CCN(CC)CCCNc1cc2nc3n(c(=O)c2cc1F)CC/C3=C\c1ccc(C(C)(C)C)cc1 | Active | Active | Active | – | –
3 | CCN(CC)CCCNc1cc2nc3n(c(=O)c2cc1F)CC/C3=C\c1ccc(CC(C)C)cc1 | Active | Active | Active | – | –
4 | O=C(Nc1ccc(F)c(C(F)(F)F)c1)Nc1nnc(-c2ccncc2)s1 | Active | Active | Active | inactive | 50
